Measured values as given in PMC10668576 (RSC Advances, 2023).
In brackets after ≈: the same amount, converted by molar mass.

Tests used:
Pseudomonas aeruginosa [1] = experiment: Disk diffusion inhibition zones; type: cell-based; conditions: 24 h
How it was run: (§1)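 Test compound was dissolved in DMSO at 1000 μg mL−1 and soaked onto sterile 6 mm filter-paper discs. Discs were placed on Mueller–Hinton agar inoculated with fresh cultures suspended in sterile physiological water, then incubated at 37 °C for 24 h. DMSO discs served as negative control, with azithromycin (30 mg mL−1) as reference. Clear-zone width was read in mm with a transparent ruler.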

Escherichia coli [2] = experiment: Minimum inhibitory concentration, serial dilution; type: cell-based
How it was run: (§2)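 Inoculum was 10^6 cfu mL−1, incubated at 37 °C for 18–24 h. Wells were inspected for presence or absence of growth, and MIC was taken as the lowest concentration preventing growth. Each organism was tested on three separate occasions.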

[3] = system: Staphylococcus epidermidis; experiment: Disk diffusion inhibition zones; type: cell-based; conditions: 24 h
How it was run: as §1

Aeromonas sobria [4] = experiment: Minimum inhibitory concentration, serial dilution; type: cell-based
How it was run: as §2

Aeromonas sobria [5] = experiment: Disk diffusion inhibition zones; type: cell-based; conditions: 24 h
How it was run: as §1

Klebsiella pneumoniae [6] = experiment: Minimum inhibitory concentration, serial dilution; type: cell-based
Pseudomonas aeruginosa [7] = experiment: Minimum inhibitory concentration, serial dilution; type: cell-based
How it was run: as §2

Escherichia coli [8] = experiment: Disk diffusion inhibition zones; type: cell-based; conditions: 24 h
How it was run: as §1

Staphylococcus aureus [9] = experiment: Minimum inhibitory concentration, serial dilution; type: cell-based; conditions: Muller Hinton broth, 37 °C, 18 to 24 h
How it was run: as §2

[10] = system: Staphylococcus epidermidis; experiment: Minimum inhibitory concentration, serial dilution; type: cell-based
How it was run: as §2

Bacillus cereus [11] = experiment: Disk diffusion inhibition zones; type: cell-based; conditions: 24 h
How it was run: as §1

Bacillus cereus [12] = experiment: Minimum inhibitory concentration, serial dilution; type: cell-based
How it was run: as §2

Klebsiella pneumoniae [13] = experiment: Disk diffusion inhibition zones; type: cell-based; conditions: 24 h
[14] = system: Stenotrophomonas maltophilia; experiment: Disk diffusion inhibition zones; type: cell-based; conditions: 24 h
How it was run: as §1

Staphylococcus aureus [15] = experiment: Disk diffusion inhibition zones; type: cell-based; conditions: 24 h
How it was run: as §1

[16] = system: Stenotrophomonas maltophilia; experiment: Minimum inhibitory concentration, serial dilution; type: cell-based
How it was run: as §2

[17] = Acute parenteral toxicity in rats; type: in vivo; conditions: 0.5 to 50 mg per kg body weight, 14 days observation
How it was run: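 Single parenteral dose of test compound dissolved in ethanol with gentle heating, given by tuberculin syringe following OECD 425 to female albino Wistar rats (190 ± 20 g), 3 per dose, at 0.5, 1, 10, 30 or 50 mg kg−1. Controls were ethanol-injected and non-injected rats. Rats were observed every 30 min for 6 h, then through 24 h and daily to 14 days. Organs were examined macroscopically and weighed on day 15.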

burn wounds = experiment: Burn healing assay in rats; type: in vivo, albino Wistar female rats; conditions: 1% cream, one application per 24 h on burn wound, n = 3

| Structure (SMILES) | zone of inhibition at 1000 µg/mL (Pseudomonas aeruginosa [1]) [mm] | MIC (Escherichia coli [2]) [µg/mL] | zone of inhibition at 1000 µg/mL [3] [mm] | MIC (Aeromonas sobria [4]) [µg/mL] | zone of inhibition at 1000 µg/mL (Aeromonas sobria [5]) [mm] | MIC (Klebsiella pneumoniae [6]) [µg/mL] | MIC (Pseudomonas aeruginosa [7]) [µg/mL] | zone of inhibition at 1000 µg/mL (Escherichia coli [8]) [mm] | MIC (Staphylococcus aureus [9]; Staphylococcus aureus) [µg/mL] | MIC [10] [µg/mL] | zone of inhibition at 1000 µg/mL (Bacillus cereus [11]) [mm] | MIC (Bacillus cereus [12]) [µg/mL] | zone of inhibition at 1000 µg/mL (Klebsiella pneumoniae [13]) [mm] | zone of inhibition at 1000 µg/mL [14] [mm] | zone of inhibition at 1000 µg/mL (Staphylococcus aureus [15]) [mm] | MIC [16] [µg/mL] | Mortality [17] | Signs of toxicity [17] | Day utilized for recovery (burn wounds) [days] | MIC (Staphylococcus aureus [9]) [µg/mL] |
| --- | --- | --- | --- | --- | --- | --- | --- | --- | --- | --- | --- | --- | --- | --- | --- | --- | --- | --- | --- | --- |
| O=C(O)c1cc(N=Nc2nccs2)ccc1O [Compound 3, 2-Hydroxy-5-(thiazol-2-yldiazenyl)benzoic acid] | 10 ± 0.33 | 60 (≈ 241 µM) | 14 ± 0.25 | 20 (≈ 80.2 µM) | 10 ± 0.31 | 80 (≈ 321 µM) | 80 (≈ 321 µM) | 9 | 10 (≈ 40.1 µM) | 10 (≈ 40.1 µM) | 10 ± 0.03 | 20 (≈ 80.2 µM) | 11 ± 0.31 | 8 ± 0.11 | 12 ± 0.23 | 40 (≈ 160 µM) |  |  |  |  |
| O=C(Nc1nccs1)c1cc(N=Nc2nccs2)ccc1O [Compound 3a, 2-Hydroxy-N-(thiazol-2-yl)-5-(thiazol-2-yldiazenyl)benzamide] | 9 | 80 (≈ 241 µM) | 18 ± 0.26 | 40 (≈ 121 µM) | 10 ± 0.15 | 200 (≈ 604 µM) | 60 (≈ 181 µM) | 9 ± 0.33 | 10 (≈ 30.2 µM) | 80 (≈ 241 µM) | 10 ± 0.23 | 100 (≈ 302 µM) | 13 ± 0.22 | 9 ± 0.28 | 13 ± 0.21 | 60 (≈ 181 µM) | no occurrences of mortality | did not display any noteworthy signs of toxicity | 26 |  |
| CC[C@H]1OC(=O)[C@H](C)[C@@H](O[C@H]2C[C@@](C)(OC)[C@@H](O)[C@H](C)O2)[C@H](C)[C@@H](O[C@@H]2O[C@H](C)C[C@H](N(C)C)[C@H]2O)[C@](C)(O)C[C@@H](C)CN(C)[C@H](C)[C@@H](O)[C@]1(C)O [azithromycin, reference compound] | 7 ± 0.14 | 20 (≈ 26.7 µM) | 11 ± 0.32 | 20 (≈ 26.7 µM) | 18 ± 0.41 | 60 (≈ 80.1 µM) |  | 7 ± 0.32 | 40 (≈ 53.4 µM) | 80 (≈ 107 µM) | 11 ± 0.31 | 80 (≈ 107 µM) | 20 ± 0.26 | 10 ± 0.02 | 15 ± 0.09 | 40 (≈ 53.4 µM) |  |  |  | 20 (≈ 26.7 µM) |
| O=C(Nc1nc2ccccc2s1)c1cc(N=Nc2nccs2)ccc1O [Compound 3b, N-(Benzo[d]thiazol-2-yl)-2-hydroxy-5-(thiazol-2-yldiazenyl)benzamide] | 9 | 20 (≈ 52.4 µM) | 14 ± 0.23 | 10 (≈ 26.2 µM) | 10 ± 0.28 | 80 (≈ 210 µM) | 40 (≈ 105 µM) | 9 ± 0.14 | 20 (≈ 52.4 µM) | 10 (≈ 26.2 µM) | 10 ± 0.33 | 80 (≈ 210 µM) | 14 ± 0.28 | 10 ± 0.04 | 13 ± 0.58 | 20 (≈ 52.4 µM) | no occurrences of mortality | did not display any noteworthy signs of toxicity | 24 |  |
| O=C(Nc1ccc(S(=O)(=O)c2nccs2)cc1)c1cc(N=Nc2nccs2)ccc1O [Compound 3c, 2-Hydroxy-5-(thiazol-2-yldiazenyl)-N-(4-(thiazol-2-ylsulfonyl)phenyl)benzamide] | 9 ± 0.33 | 20 (≈ 42.4 µM) | 12 ± 0.43 | 40 (≈ 84.8 µM) | 10 ± 0.33 |  |  | 9 ± 0.16 | 10 (≈ 21.2 µM) | 40 (≈ 84.8 µM) | 10 ± 0.13 |  | 12 ± 0.11 | 9 ± 0.21 | 16 ± 0.09 | 40 (≈ 84.8 µM) | no occurrences of mortality | did not display any noteworthy signs of toxicity | 27 |  |
